Data taken from ChEMBL document CHEMBL1148329, “Synthesis and structure-activity studies on N-[5-(1H-imidazol-4-yl)-5,6,7,8-tetrahydro-1-naphthalenyl]methanesulfonamide, an imidazole-containing alpha(1A)-adrenoceptor agonist” (J Med Chem, 2004).
Activity calls are given as the source filed them. No cut-off for these calls is given here.

How the values were obtained:
Canis familiaris [1] = test: Uroselectivity was determined by measuring effective dose required for 5 mmHg increase of intraurethral pressure (IUP) in vivo in dog; IA = Inactive; type: functional, organism-based; settings: Canis lupus familiaris
Procedure, shortened: (§1)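 Dog model recording intraurethral pressure (IUP) and mean arterial pressure (MAP) simultaneously. Increasing iv doses given, maximal effect of each dose taken. Doses giving a 5 mmHg rise in IUP (ED Δ5) or 20 mmHg rise in MAP (ED Δ20) were calculated, in nmol/kg ± SEM, n ≥ 4 (2 or 3 where footnoted).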

[2] = target: T1, Alpha-1A adrenergic receptor (Oryctolagus cuniculus) (UniProt O02824); test: Efficacy relative to phenylephrine (PE) to constrict tissue containing the alpha-1A adrenergic receptor in rabbit urethra; type: functional, tissue-based
T1 sequence (whole entry): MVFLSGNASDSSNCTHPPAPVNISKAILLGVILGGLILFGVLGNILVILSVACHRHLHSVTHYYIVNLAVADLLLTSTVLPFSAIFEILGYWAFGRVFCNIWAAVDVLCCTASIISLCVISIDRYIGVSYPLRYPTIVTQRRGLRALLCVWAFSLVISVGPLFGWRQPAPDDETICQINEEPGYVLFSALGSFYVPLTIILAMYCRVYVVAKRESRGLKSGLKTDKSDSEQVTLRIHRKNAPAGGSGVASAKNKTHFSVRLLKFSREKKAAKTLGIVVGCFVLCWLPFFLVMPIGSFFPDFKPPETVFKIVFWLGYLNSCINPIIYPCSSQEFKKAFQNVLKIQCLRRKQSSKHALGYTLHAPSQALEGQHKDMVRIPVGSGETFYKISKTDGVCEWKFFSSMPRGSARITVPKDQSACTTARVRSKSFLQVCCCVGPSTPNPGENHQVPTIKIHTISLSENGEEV
Procedure, shortened: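 α1-agonist dose–response curves in isolated tissue: rabbit urethra (α1A), rat spleen (α1B), rat aorta (α1D). Agonist potency and efficacy read from the concentration–response curves.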

Canis familiaris [3] = test: Uroselectivity was determined by measuring effective dose required for 20 mmHg increase of mean arterial pressure (MAP) in vivo in dog; IA = Inactive; type: functional, organism-based; settings: Canis lupus familiaris; Artery; procedure, shortened: as §1
[4] = target: Alpha adrenergic receptor 1A and 1D (Rattus norvegicus) (UniProt P23944+P43140); test: Selectivity is ratio of pKi (binding affinity) of Alpha-1D to that of alpha1A; type: protein assay
[5] = target: Alpha adrenergic receptor 1A and 1B (Rattus norvegicus) (UniProt P15823+P43140); test: Selectivity is ratio of pKi (binding affinity) of alpha-1B receptor to that of alpha-1A receptor.; type: protein assay
[6] = target: T2, Alpha-1D adrenergic receptor (Rattus norvegicus, UniProt P23944); test: In vitro binding affinity towards alpha-1D adrenergic receptor of rat clone in radioligand binding assay
T2 sequence (P23944 whole entry): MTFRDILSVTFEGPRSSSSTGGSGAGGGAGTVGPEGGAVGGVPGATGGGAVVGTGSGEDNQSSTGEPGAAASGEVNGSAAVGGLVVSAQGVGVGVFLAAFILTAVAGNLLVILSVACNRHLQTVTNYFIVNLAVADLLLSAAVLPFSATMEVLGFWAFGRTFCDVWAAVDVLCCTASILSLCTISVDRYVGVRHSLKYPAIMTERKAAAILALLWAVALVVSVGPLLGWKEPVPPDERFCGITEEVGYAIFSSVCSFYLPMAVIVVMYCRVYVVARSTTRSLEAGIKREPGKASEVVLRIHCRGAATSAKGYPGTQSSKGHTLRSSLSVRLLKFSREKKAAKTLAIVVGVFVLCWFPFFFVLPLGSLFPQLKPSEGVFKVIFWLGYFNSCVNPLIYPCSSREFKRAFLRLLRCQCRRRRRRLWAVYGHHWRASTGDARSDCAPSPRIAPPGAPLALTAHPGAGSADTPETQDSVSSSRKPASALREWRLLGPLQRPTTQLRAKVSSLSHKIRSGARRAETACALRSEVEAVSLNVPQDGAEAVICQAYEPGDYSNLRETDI
Procedure, shortened: (§2)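 Radioligand binding at α1 subtypes: α1A from rat submaxillary gland, α1B hamster clone, α1D rat clone. Run essentially per an earlier method.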

[7] = target: T3, Alpha-1B adrenergic receptor (Mesocricetus auratus, UniProt P18841); test: In vitro binding affinity towards alpha-1B adrenergic receptor of hamster clone in radioligand binding assay; type: single protein; procedure, shortened: as §2
T3 sequence (P18841 whole entry): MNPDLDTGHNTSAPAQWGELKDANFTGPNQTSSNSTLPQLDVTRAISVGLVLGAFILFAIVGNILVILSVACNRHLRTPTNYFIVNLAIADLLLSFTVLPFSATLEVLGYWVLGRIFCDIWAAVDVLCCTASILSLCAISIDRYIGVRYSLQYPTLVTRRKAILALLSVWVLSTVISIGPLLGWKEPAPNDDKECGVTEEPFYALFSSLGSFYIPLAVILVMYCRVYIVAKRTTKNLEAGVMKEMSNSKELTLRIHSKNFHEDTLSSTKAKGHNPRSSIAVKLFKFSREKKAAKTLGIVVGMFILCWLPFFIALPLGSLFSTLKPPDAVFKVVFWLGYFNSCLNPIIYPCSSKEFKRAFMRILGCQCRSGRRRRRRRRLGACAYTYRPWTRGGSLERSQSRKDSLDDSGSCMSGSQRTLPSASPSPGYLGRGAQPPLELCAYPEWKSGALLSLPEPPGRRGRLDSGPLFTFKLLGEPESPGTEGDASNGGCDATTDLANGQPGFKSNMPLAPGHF

[8] = target: Alpha-1A adrenergic receptor (Oryctolagus cuniculus) (UniProt O02824); test: Functional agonism of the compounds to constrict tissue containing the alpha-1A adrenergic receptor in rabbit urethra; Inactive
[9] = target: T4, Alpha-1A adrenergic receptor (Bos taurus, UniProt P18130); test: In vitro binding affinity towards alpha-1A adrenergic receptor of bovine clone in radioligand binding assay
T4 sequence (P18130 whole entry): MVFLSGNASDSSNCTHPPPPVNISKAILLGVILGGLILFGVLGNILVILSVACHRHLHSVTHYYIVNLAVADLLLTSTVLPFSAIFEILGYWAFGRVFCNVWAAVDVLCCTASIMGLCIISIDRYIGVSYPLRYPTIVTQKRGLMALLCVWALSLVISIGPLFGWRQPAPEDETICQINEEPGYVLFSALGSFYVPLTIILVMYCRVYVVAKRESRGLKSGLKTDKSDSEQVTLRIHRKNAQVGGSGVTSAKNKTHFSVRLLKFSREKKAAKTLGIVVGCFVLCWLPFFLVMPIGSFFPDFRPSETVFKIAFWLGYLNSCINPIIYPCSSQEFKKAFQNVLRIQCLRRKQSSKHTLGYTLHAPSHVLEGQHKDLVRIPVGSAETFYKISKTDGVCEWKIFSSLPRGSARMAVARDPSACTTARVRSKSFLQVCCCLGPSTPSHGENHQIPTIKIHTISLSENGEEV

Alpha adrenergic receptor 1A and 1B (Rattus norvegicus), sequence (P15823 whole entry, looked up): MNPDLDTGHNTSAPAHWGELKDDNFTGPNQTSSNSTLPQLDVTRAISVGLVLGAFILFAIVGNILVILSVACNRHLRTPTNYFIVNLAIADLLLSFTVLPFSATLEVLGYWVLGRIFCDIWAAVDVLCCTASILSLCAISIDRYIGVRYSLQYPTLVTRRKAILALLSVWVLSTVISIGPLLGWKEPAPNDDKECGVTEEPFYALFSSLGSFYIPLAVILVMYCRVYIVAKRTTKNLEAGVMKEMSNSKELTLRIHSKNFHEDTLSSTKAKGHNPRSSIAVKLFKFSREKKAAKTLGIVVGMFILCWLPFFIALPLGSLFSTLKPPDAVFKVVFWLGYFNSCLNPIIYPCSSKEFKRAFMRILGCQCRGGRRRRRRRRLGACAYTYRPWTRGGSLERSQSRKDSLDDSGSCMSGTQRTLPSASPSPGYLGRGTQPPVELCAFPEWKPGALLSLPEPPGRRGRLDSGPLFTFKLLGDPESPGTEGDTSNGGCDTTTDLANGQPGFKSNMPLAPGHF
Alpha adrenergic receptor 1A and 1B (Rattus norvegicus), sequence (P43140 whole entry, looked up): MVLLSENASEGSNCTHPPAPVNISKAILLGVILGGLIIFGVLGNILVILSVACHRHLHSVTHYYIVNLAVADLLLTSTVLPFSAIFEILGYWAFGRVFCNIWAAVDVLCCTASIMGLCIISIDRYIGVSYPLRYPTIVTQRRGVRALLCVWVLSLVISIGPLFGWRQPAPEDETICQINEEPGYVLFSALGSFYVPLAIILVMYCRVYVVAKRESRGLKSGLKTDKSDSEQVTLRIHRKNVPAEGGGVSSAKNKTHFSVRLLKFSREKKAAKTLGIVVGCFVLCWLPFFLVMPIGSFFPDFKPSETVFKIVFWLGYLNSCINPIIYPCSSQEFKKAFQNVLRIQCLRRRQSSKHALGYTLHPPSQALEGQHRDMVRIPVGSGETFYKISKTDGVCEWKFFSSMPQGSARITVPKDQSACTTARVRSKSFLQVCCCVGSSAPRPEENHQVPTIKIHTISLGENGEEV

SMILES	ED delta5 (Canis familiaris [1])	Efficacy [2] [%]	ED delta20 (Canis familiaris [3])	Selectivity [4]	Selectivity [5]	Ki [6] [nM]	Ki [7] [nM]	pD2 [8]	Ki [9] [nM]
Cn1cnc(C2CCCc3c(NS(C)(=O)=O)cccc32)c1 (stereo unspecified)	inactive	40	inactive	–	–	–	–	–	–
O=S(=O)(Nc1cccc2c1CCCC2c1c[nH]cn1)c1ccc2ccccc2c1 (stereo unspecified)	–	–	–	0.4	1	100	214	inactive	692
CS(=O)(=O)Nc1cccc2c1CCC=C2c1c[nH]cn1	inactive	–	inactive	–	–	–	–	–	–
